# Laboratory results: ChEMBL document CHEMBL1134546, “Structure-based design, synthesis, and biological evaluation of conformationally restricted novel 2-alkylthio-6-[1-(2,6-difluorophenyl)alkyl]-3,4-dihydro-5-alkylpyrimidin-4(3H)-ones as non-nucleoside inhibitors of HIV-1 reverse transcriptase” (J Med Chem, 2001)
# Columns and labels:
# [1] = system: Human immunodeficiency virus 1; assay: Effective concentration against HIV-1 induced cytopathogenicity in MT-4 cells; assay type: functional, organism-based, MT4
# Method in brief: (§1)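 MT-4 cells (1 × 10⁴/well) incubated with serial compound dilutions (200 mM DMSO stock diluted in medium), with or without HIV-1 IIIB (100 CCID₅₀/well), 4 days at 37 °C in RPMI 1640 with 10% FCS. Viable cells counted by MTT. CC₅₀ from mock-infected cells and EC₅₀ as 50% protection from virus-induced cytopathicity, run in parallel. Mean of at least two experiments.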
# MT4 [2] = assay: Cytotoxicity against MT-4 cells.; assay type: functional, Homo sapiens; method in brief: as §1
# MT4 [3] = assay: CC50/EC50 ratio of the compound; assay type: functional
# Method in brief: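 Selectivity index, calculated as CC₅₀/EC₅₀. Both values come from the parallel MTT readout in mock-infected and HIV-1 IIIB-infected MT-4 cells (4-day incubation at 37 °C).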
# [4] = target: Human immunodeficiency virus type 1 reverse transcriptase (Human immunodeficiency virus 1, UniProt Q72547); assay: Inhibitory activity against HIV-1 recombinant reverse transcriptase.
# [5] = system: Human immunodeficiency virus 1; assay: Anti-HIV-1 activity determined as dose required to reduce p24 antigen levels.; assay type: functional
# MT4 [6] = assay: Anti-HIV-1 activity against WTIIIB HIV-1 strain in MT-4 cells; assay type: functional, cell-based; conditions: Homo sapiens
# MT4 [7] = assay: Anti-HIV-1 activity against Y181C HIV-1 strain in MT-4 cells; assay type: functional, cell-based; conditions: Homo sapiens
# [8] = Y181C/WTIIIB ratio of the compound; assay type: functional
# Method in brief: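 Fold resistance, given as the EC₅₀ against Y181C mutant HIV-1 divided by the EC₅₀ against wild-type IIIB. Each EC₅₀ is the dose giving 50% protection of MT-4 cells from virus-induced cytopathicity, read by MTT.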
# [9] = Human immunodeficiency virus 1, MT4
Compound,"EC50 [1, 9]","CC50 (MT4 [2]; Homo sapiens, MT4)",Selectivity index (MT4 [3]),IC50 [4],also measured
CCC(c1cc(O)nc(SC2CCCCC2)n1)c1c(Cl)cccc1Cl (stereo not drawn),3600 nM,> 200000 nM,>55.5,,
CC(c1ccccc1)c1cc(O)nc(SC2CCCC2)n1 (stereo not drawn),600 nM,159000 nM,333,2100 nM,
CCC(C)Sc1nc(O)c(C)c(Cc2c(F)cccc2F)n1 (stereo not drawn),50 nM,> 200000 nM,>4000,,
CSc1nc(O)cc(C(C)c2c(F)cccc2F)n1 (stereo not drawn),180 nM,20800 nM,115,200 nM,
CCC(c1cc(O)nc(SC2CCCC2)n1)c1c(F)cccc1F (stereo not drawn),150 nM,> 200000 nM,1333,,EC90 [5]: 80 nM; EC99 [5]: 0.15 µM; EC99.9 [5]: 0.3 µM
CCC(c1cc(O)nc(SC(C)C)n1)c1cccc2ccccc12 (stereo not drawn),1500 nM,50000 nM,33.3,800 nM,
CC(c1cc(O)nc(SC2CCCCC2)n1)c1cccc2ccccc12 (stereo not drawn),140 nM,45000 nM,321.4,2600 nM,
CCC(c1cc(O)nc(SC2CCCC2)n1)c1cccc2ccccc12 (stereo not drawn),3000 nM,51000 nM,17,,
CC(C)CSc1nc(O)cc(C(C)c2c(F)cccc2F)n1 (stereo not drawn),50 nM,> 200000 nM,>4000,,
CC(c1cc(O)nc(SC2CCCCC2)n1)c1c(Cl)cccc1Cl (stereo not drawn),2900 nM,> 200000 nM,>69,,
CCC(C)Sc1nc(O)cc(Cc2c(F)cccc2F)n1 (stereo not drawn),40 nM,,>5000,,
Cc1c(C(C)c2c(F)cccc2F)nc(SC2CCCC2)[nH]c1=O (stereo in doubt; [+]3w),,> 200000 nM,>100000,8 nM,EC50 ([1]; mt4): 2 nM
CC(C)Sc1nc(O)cc(C(C)c2ccccc2)n1 (stereo not drawn),900 nM,> 200000 nM,>222,2300 nM,
Cc1c(Cc2c(F)cccc2F)nc(SC2CCCC2)[nH]c1=O,80 nM,,>2500,,EC90 [5]: 40 nM; EC99 [5]: 0.075 µM; EC99.9 [5]: 0.15 µM; EC50 (MT4 [6]): 40 nM; EC50 (MT4 [7]): 1200 nM; Fold resistance [8]: 30
CCC(c1cc(O)nc(SC2CCCC2)n1)c1c(Cl)cccc1Cl (stereo not drawn),1000 nM,23400 nM,23.4,,
CC(C)Sc1nc(Cc2c(F)cccc2F)cc(=O)[nH]1,50 nM,,>4000,,EC90 [5]: 42 nM; EC99 [5]: 0.083 µM; EC99.9 [5]: 0.19 µM
CC(C)Sc1nc(O)cc(C(C)c2c(F)cccc2F)n1 (stereo not drawn),50 nM,167000 nM,3340,,EC90 [5]: 42 nM; EC99 [5]: 0.083 µM; EC99.9 [5]: 0.19 µM
CC(C)Sc1nc(O)cc(C(C)c2c(Cl)cccc2Cl)n1 (stereo not drawn),1200 nM,117000 nM,97.5,,
CSc1nc(O)c(C)c(C(C)c2c(F)cccc2F)n1 (stereo not drawn),40 nM,> 200000 nM,>5000,20 nM,EC50 (MT4 [6]): 37 nM; EC50 (MT4 [7]): > 10000 nM; Fold resistance [8]: > 270
CCC(c1cc(O)nc(SC2CCCCC2)n1)c1cccc2ccccc12 (stereo not drawn),180 nM,16900 nM,94,1400 nM,
O=c1cc(Cc2c(F)cccc2F)nc(SC2CCCC2)[nH]1,80 nM,,>2500,,EC90 [5]: 80 nM; EC99 [5]: 0.15 µM; EC99.9 [5]: 0.3 µM
CCC(C)Sc1nc(O)cc(C(CC)c2ccccc2)n1 (stereo not drawn),400 nM,> 200000 nM,>500,,
O=C1Nc2ccc(Cl)cc2[C@@](C#CC2CC2)(C(F)(F)F)O1 [EFAVIRENZ],,,,,EC50 (MT4 [6]): 4 nM; EC50 (MT4 [7]): 25 nM; Fold resistance [8]: 6
Cc1ccnc2c1NC(=O)c1cccnc1N2C1CC1 [NEVIRAPINE],,,,,EC50 (MT4 [6]): 370 nM; EC50 (MT4 [7]): > 30000 nM

Compound,"EC50 [1, 9]","CC50 (MT4 [2]; Homo sapiens, MT4)",Selectivity index (MT4 [3]),IC50 [4],also measured
CCC(C)Sc1nc(O)cc(C(C)c2ccccc2)n1 (stereo not drawn),230 nM,200000 nM,870,,
CCC(c1cc(O)nc(SC2CCCCC2)n1)c1c(F)cccc1F (stereo not drawn),50 nM,> 200000 nM,2600,,
CC(c1cc(O)nc(SC2CCCC2)n1)c1cccc2ccccc12 (stereo not drawn),500 nM,93000 nM,186,400 nM,
CCC(c1ccccc1)c1cc(O)nc(SC2CCCC2)n1 (stereo not drawn),1000 nM,> 200000 nM,>200,> 10000 nM,
CCC(c1ccccc1)c1cc(O)nc(SC2CCCCC2)n1 (stereo not drawn),1300 nM,> 200000 nM,>154,3700 nM,
CCC(C)Sc1nc(O)c(C)c(C(C)c2c(F)cccc2F)n1 (stereo not drawn),30 nM,> 200000 nM,6666,20 nM,EC50 (MT4 [6]): 20 nM; EC50 (MT4 [7]): 300 nM; Fold resistance [8]: 15
CCCCSc1nc(O)c(C)c(C(C)c2c(F)cccc2F)n1 (stereo not drawn),8 nM,112000 nM,14000,,
Cc1c(O)nc(SC2CCCCC2)nc1C(C)c1c(F)cccc1F (stereo not drawn),18 nM,> 200000 nM,>11111,,
Cc1c(Cc2c(F)cccc2F)nc(SC(C)C)[nH]c1=O,50 nM,,>4000,,EC90 [5]: 26 nM; EC99 [5]: 0.065 µM; EC99.9 [5]: 0.15 µM
Cc1c(C(C)c2c(F)cccc2F)nc(SC2CCCC2)[nH]c1=O (stereo in doubt; [-]3w),,,>286,1000 nM,EC50 ([1]; mt4): 70 nM; CC50 (MT4 [2]): 200000 nM
CC(c1cc(O)nc(SC2CCCCC2)n1)c1c(F)cccc1F (stereo not drawn),160 nM,> 200000 nM,>1250,,
CCC(c1cc(O)nc(SC(C)C)n1)c1c(Cl)cccc1Cl (stereo not drawn),400 nM,> 200000 nM,>500,,
Cc1c(O)nc(SC(C)C)nc1C(C)c1c(F)cccc1F (stereo not drawn),7 nM,> 200000 nM,>28570,19 nM,
CC(c1ccccc1)c1cc(O)nc(SC2CCCCC2)n1 (stereo not drawn),600 nM,149000 nM,248,,
CCCCSc1nc(O)cc(C(C)c2c(F)cccc2F)n1 (stereo not drawn),70 nM,> 200000 nM,2857,,
CC(c1cc(O)nc(SC2CCCC2)n1)c1c(Cl)cccc1Cl (stereo not drawn),1000 nM,78300 nM,78.3,,
CCC(c1ccccc1)c1cc(O)nc(SC(C)C)n1 (stereo not drawn),800 nM,200000 nM,250,2300 nM,
CC(c1cc(=O)[nH]c(SC2CCCC2)n1)c1c(F)cccc1F (stereo not drawn),30 nM,> 200000 nM,>6666,50 nM,EC90 [5]: 15 nM; EC99 [5]: 0.035 µM; EC99.9 [5]: 0.09 µM
Cc1c(C(C)c2c(F)cccc2F)nc(SC2CCCC2)[nH]c1=O (stereo in doubt; 3w),,,>33333,5 nM,EC90 [5]: 6 nM; EC99 [5]: 0.015 µM; EC99.9 [5]: 0.033 µM; EC50 ([1]; mt4): 6 nM
CCC(c1cc(O)nc(SC(C)C)n1)c1c(F)cccc1F (stereo not drawn),80 nM,70000 nM,875,,EC90 [5]: 15 nM; EC99 [5]: 0.035 µM; EC99.9 [5]: 0.09 µM
CC(C)Sc1nc(O)cc(C(C)c2cccc3ccccc23)n1 (stereo not drawn),1100 nM,119000 nM,108,5800 nM,
Cc1c(O)nc(SCC(C)C)nc1C(C)c1c(F)cccc1F (stereo not drawn),10 nM,> 200000 nM,>20000,,
CCC(C)Sc1nc(O)cc(C(C)c2c(F)cccc2F)n1 (stereo not drawn),30 nM,> 200000 nM,>6666,,
CCOCn1c(Cc2ccccc2)c(C(C)C)c(=O)[nH]c1=O [EMIVIRINE],30 nM,,6666,,EC90 [5]: 14 nM; EC99 [5]: 0.041 µM; EC99.9 [5]: 0.082 µM
